# Assay results as given in ChEMBL document CHEMBL4765252, “Design, synthesis, and biological evaluation of novel 4H-chromen-4-one derivatives as antituberculosis agents against multidrug-resistant tuberculosis” (Eur J Med Chem, 2020).
# How the values were obtained:
# [1] = tested on: Mycobacterium tuberculosis; test: Antitubercular activity against Mycobacterium tuberculosis H37Rv assessed as inhibition of bacterial growth; type: functional
# [2] = tested on: Mycobacterium tuberculosis; test: Antitubercular activity against Mycobacterium tuberculosis H37Rv assessed as inhibition of bacterial growth measured after 7 days by resazurin assay; type: functional; conditions: 168 h, time 7 day
# [3] = tested on: Mycobacterium tuberculosis; test: Antitubercular activity against Mycobacterium tuberculosis H37Rv assessed as inhibition of bacterial growth incubated for 6 days by MABA assay; type: functional; conditions: 144 h, time 6 day
# [4] = tested on: Mycobacterium tuberculosis; test: microbe, parasite or virus in culture; conditions: mc2-7000, 144 h
# [5] = Metabolic stability of the compound in human liver microsomes; type: ADME, Microsome
# [6] = Metabolic stability of the compound in mouse liver microsomes; type: ADME, Microsome
# Outline: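 Compound was incubated with mouse liver microsomes plus NADPH for 30 min. Remaining substrate concentration was normalized to the time-zero concentration and given as % remaining. The stability call was made from incubations run without the NADPH cofactor.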
# [7] = Selectivity index, ratio of IC50 for African green monkey Vero cells to MIC for Mycobacterium tuberculosis H37Rv; type: toxicity; conditions: read-out: Selectivity Index
# Outline: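 SI was calculated as Vero cell cytotoxicity IC50 divided by H37Rv MIC, both in μg/mL.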
# [8] = Metabolic stability of the compound in mouse liver microsomes assessed as parent compound remaining […]; type: ADME, Microsome; conditions: read-out: Stabilty
# Vero = test: Cytotoxicity against African green monkey Vero cells assessed as reduction in cell viability; type: cell-based; conditions: Chlorocebus sabaeus
# [9] = MRT (0 to t) in BALB/c mouse at 5 mg/kg, iv administered as single dose; type: ADME, organism-based; conditions: in vivo
# [10] = tested on: Mycobacterium tuberculosis; test: In vivo antitubercular activity against Mycobacterium tuberculosis H37Rv infected in BALB/c mouse assessed as reduction in bacterial burden in lungs at 100 mg/kg, po administered for 21 days (reference value: 5.35 +/-0.17 log10CFU); type: functional; conditions: time 21 day
# [11] = Cmax in BALB/c mouse at 5 mg/kg, iv administered as single dose; type: ADME, organism-based; parameters: route intravenous, dose 5 mg/kg; conditions: in vivo
# [12] = Oral bioavailability in BALB/c mouse at 100 mg/kg; type: ADME, organism-based; conditions: in vivo
# [13] = Toxicity in BALB/c mouse infected with Mycobacterium tuberculosis H37Rv assessed as body weight at 100 mg/kg, po administered for 21 days (reference value: 21.32 +/- 1.03 gms); type: organism-based; conditions: in vivo, 504 h, time 21 day
# [14] = AUC (0 to infinity) in BALB/c mouse at 5 mg/kg, iv administered as single dose; type: ADME, organism-based; parameters: time infinity, route intravenous, dose 5 mg/kg; conditions: in vivo
# [15] = Cmax in BALB/c mouse at 100 mg/kg, po administered as single dose; type: ADME, organism-based; parameters: route oral, dose 100 mg/kg; conditions: in vivo
# [16] = MRT (0 to infinity) in BALB/c mouse at 100 mg/kg, po administered as single dose; type: ADME, organism-based; conditions: in vivo
# [17] = Elimination half life in BALB/c mouse at 5 mg/kg, iv administered as single dose; type: ADME, organism-based; conditions: in vivo, read-out: beta t1/2 (converted)
# [18] = Elimination half life in BALB/c mouse at 100 mg/kg, po administered as single dose; type: ADME, organism-based; conditions: in vivo, read-out: beta t1/2 (converted)
# [19] = AUC (0 to infinity) in BALB/c mouse at 100 mg/kg, po administered as single dose; type: ADME, organism-based; parameters: time infinity, route oral, dose 100 mg/kg; conditions: in vivo
# [20] = Clearance in BALB/c mouse at 5 mg/kg, iv administered as single dose; type: ADME, organism-based; conditions: in vivo
# [21] = Tmax in BALB/c mouse at 100 mg/kg, po administered as single dose; type: ADME, organism-based; conditions: in vivo
# [22] = MRT (0 to t) in BALB/c mouse at 100 mg/kg, po administered as single dose; type: ADME, organism-based; conditions: in vivo
# [23] = AUC (0 to t) in BALB/c mouse at 5 mg/kg, iv administered as single dose; type: ADME, organism-based; parameters: dose 5 mg/kg; conditions: in vivo
# [24] = Volume of distribution in BALB/c mouse at 5 mg/kg, iv administered as single dose; type: ADME, organism-based; conditions: in vivo
# [25] = MRT (0 to infinity) in BALB/c mouse at 5 mg/kg, iv administered as single dose; type: ADME, organism-based; conditions: in vivo
# [26] = AUC (0 to t) in BALB/c mouse at 100 mg/kg, po administered as single dose; type: ADME, organism-based; parameters: dose 100 mg/kg; conditions: in vivo
# [27] = tested on: Mycobacterium tuberculosis; test: In vivo antitubercular activity against Mycobacterium tuberculosis H37Rv infected in BALB/c mouse assessed as reduction in bacterial burden in lungs at 25 mg/kg, po administered for 21 days (reference value: 5.35 +/-0.17 log10CFU); type: functional; conditions: time 21 day
# [28] = Toxicity in BALB/c mouse infected with Mycobacterium tuberculosis H37Rv assessed as body weight at 25 mg/kg, po administered for 21 days (reference value: 21.32 +/- 1.03 gms); type: organism-based; conditions: in vivo, 504 h, time 21 day
compound,measurement,setting,value
COc1ccc(-c2cc(=O)c3cc(O)ccc3o2)cc1,MIC,[1],> 32 µg/mL
C=CCCCCCCC[C@H]1C(=O)O[C@@H]1CCCCCNC(=O)c1ccc(N(C)C)cc1,MIC,[2],1.6 µM
COC(=O)c1c(NC(=O)c2c(F)c(F)c(F)c(F)c2F)sc2c1CCCCC2,MIC,[1],1 µM
CCOC(=O)c1c(NC(=O)c2c(F)c(F)c(F)c(F)c2F)sc(C(N)=O)c1C,MIC,[1],0.5 µM
CCOC(=O)c1c(NC(=O)c2c(F)c(F)c(F)c(F)c2F)sc2c1CCN(CC)C2,MIC,[3],0.23 µM
CNC(=O)c1c(-c2ccc(O)cc2)oc2ccc(O)c(CN3CCCCC3)c12,MIC,[1],0.047 µg/mL
same,MIC,[4],0.09 µM
O=c1cc(-c2ccccc2)oc2ccc(O)c(CN3CCCCC3)c12,MIC,[1],3.12 µg/mL
CCOC(=O)c1c(-c2ccccc2)oc2ccc(O)c(CN3CCCC3)c2c1=O,MIC,[1],> 32 µg/mL
O=c1cc(-c2ccc(Cl)cc2)oc2ccc(O)c(CN3CCC3)c12,MIC,[1],28.5 µg/mL
CCOC(=O)c1c(-c2ccccc2)oc2ccc(O)c(CN3CCC3)c2c1=O,MIC,[1],14.1 µg/mL
O=c1cc(-c2ccc(O)cc2)oc2ccc(O)c(CN3CCCCC3)c12,MIC,[1],3.84 µg/mL
O=c1c(-c2ccc(O)cc2)coc2ccc(O)c(CN3CCCCC3)c12,MIC,[1],> 32 µg/mL
O=c1cc(-c2ccccc2)oc2ccc(O)c(CN3CCC3)c12,MIC,[1],3.22 µg/mL
O=c1cc(-c2ccccc2)oc2ccc(O)c(CN3CC4(CSC4)C3)c12,MIC,[1],31.1 µg/mL
CCOC(=O)c1c(-c2ccc(O)cc2)oc2ccc(O)c(CN3CCCC3)c2c1=O,MIC,[1],> 32 µg/mL
CCN(CC)Cc1c(O)ccc2oc(-c3ccc(O)cc3)cc(=O)c12,MIC,[1],29.9 µg/mL
O=c1cc(-c2ccc(O)cc2)oc2ccc(O)c(CN3CCCC3)c12,Stabilty,[5],Stable
same,Stabilty,[6],Stable
same,selectivity ratio,[7],9
same,MIC,[1],0.938 µg/mL
same,remaining at 0.5 h,[8],102%
same,IC50,Vero,8.8 µg/mL
CCOC(=O)c1c(-c2ccccc2)oc2ccc(O)c(CN3CCCCC3)c2c1=O,MIC,[1],31.9 µg/mL
O=c1cc(-c2ccc(O)cc2)oc2ccc(O)c(CN3CCOCC3)c12,MIC,[1],> 32 µg/mL
O=c1cc(-c2ccc(F)cc2)oc2ccc(O)c(CN3CCC3)c12,MIC,[1],3.55 µg/mL
O=c1cc(-c2ccc(O)cc2)oc2ccc(O)c(CNC3CCCCC3)c12,MIC,[1],> 32 µg/mL
CNC(=O)c1c(-c2ccccc2)oc2ccc(O)c(CN3CCC3)c2c1=O,MIC,[1],> 32 µg/mL
CNC(=O)c1c(-c2ccccc2)oc2ccc(O)c(CN3CCCC3)c2c1=O,MIC,[1],> 32 µg/mL
O=c1cc(-c2ccccc2)oc2ccc(O)c(CN3CCCC3)c12,MIC,[1],3.68 µg/mL
COc1ccc(-c2cc(=O)c3c(CN4CCCCC4)c(O)ccc3o2)cc1,MIC,[1],7.3 µg/mL
Cc1ccc(-c2cc(=O)c3c(CN4CCC4)c(O)ccc3o2)cc1,MIC,[1],6.52 µg/mL
O=c1cc(-c2ccc(O)cc2)oc2ccc(O)c(CN3CCC3)c12,MRT last,[9],0.61 h
same,Activity,[10],4.77 log10CFU
same,Stabilty,[5],Stable
same,Cmax,[11],4460 ng/mL
same,bioavailability,[12],20.5%
same,Activity,[13],20.57 g
same,Stabilty,[6],Stable
same,selectivity ratio,[7],117
same,AUC(0-inf),[14],1040 ng·h/mL
same,Cmax,[15],1660 ng/mL
same,MRT inf,[16],1.82 h
same,half-life,[17],1.28 h
same,half-life,[18],1.42 h
same,AUC(0-inf),[19],4290 ng·h/mL
same,clearance,[20],80.1 mL/min/kg
same,Tmax,[21],0.25 h
same,MIC,[1],0.45 µg/mL
same,MRT last,[22],1.7 h
same,remaining at 0.5 h,[8],96%
same,IC50,Vero,53.1 µg/mL
same,AUC(0-t),[23],1030 ng·h/mL
same,Vd,[24],8.86 L/kg
same,MRT inf,[25],0.69 h
same,AUC(0-t),[26],4220 ng·h/mL
CCOC(=O)c1c(-c2ccc(O)cc2)oc2ccc(O)c(CN3CCC3)c2c1=O,MIC,[1],7.91 µg/mL
O=c1cc(-c2ccc(O)cc2)oc2ccc(O)c(CN3CCCCCC3)c12,MIC,[1],7.2 µg/mL
CN(C)Cc1c(O)ccc2oc(-c3ccc(O)cc3)cc(=O)c12,MIC,[1],> 32 µg/mL
O=c1cc(-c2ccc(O)cc2)oc2ccc(O)c(CN3CC4(CSC4)C3)c12,MIC,[1],15.3 µg/mL
CNC(=O)c1c(-c2ccccc2)oc2ccc(O)c(CN3CCCCC3)c2c1=O,MIC,[1],> 32 µg/mL
NNC(=O)c1ccncc1 [ISONIAZID],Activity,[27],1.76 log10CFU
same,MIC,[1],0.039 µg/mL
same,Activity,[28],20.9 g
CO[C@H]1/C=C/O[C@@]2(C)Oc3c(C)c(O)c4c(O)c(c(/C=N/N5CCN(C)CC5)c(O)c4c3C2=O)NC(=O)/C(C)=C\C=C\[C@H](C)[C@H](O)[C@@H](C)[C@@H](O)[C@@H](C)[C@H](OC(C)=O)[C@@H]1C [RIFAMPIN],MIC,[1],0.057 µg/mL
